Measurements reported in ChEMBL document CHEMBL2203235, “Optimization of a natural product-based class of γ-secretase modulators” (J Med Chem, 2012).

Legend:
[1] = Modulation of gamma secretase in CHO-2B7 cells assessed as reduction in amyloid beta 42 level after 5 hrs by MSD ELISA; assay type: cell-based; details: Cricetulus griseus, CHO-2B7, 5 h
[2] = tested on: CHO-2B7; assay: Modulation of gamma secretase in CHO-2B7 cells assessed as reduction in amyloid beta 40 level at 20 uM after 5 hrs by MSD ELISA; assay type: cell-based; set-up: scale not given: the % may be the effect or the level left; details: Cricetulus griseus
[3] = tested on: Liver microsomes; assay: Metabolic stability in human liver microsomes at 1 uM after 60 mins by LC/MS/MS analysis; details: 1 h
[4] = Metabolic stability in human liver microsomes assessed as compound remaining at 1 uM at 60 mins by LC/MS/MS analysis in absence of NADPH; assay type: ADME, Microsome; details: liver microsomes, read-out: Stability
Method in brief: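 Human liver microsomes were run without NADPH as a qualitative read of susceptibility to enzymatic hydrolysis. The read-out was percent parent remaining at 60 min.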

[5] = Modulation of gamma secretase in CHO-2B7 cells assessed as reduction in amyloid beta 40 level after 5 hrs by MSD ELISA; assay type: cell-based; details: Cricetulus griseus, CHO-2B7, 5 h

SMILES	IC50 [1]	Activity [2]	Stability [3]	remaining at 1 h, 1 µM [4]	IC50 [5]
CCO[C@@H]([C@H]1C[C@@H](C)[C@H]2[C@H](O1)[C@H](O)[C@@]1(C)[C@@H]3CC[C@H]4C(C)(C)[C@@H](OC(=O)N5CCNC(C(F)(F)F)C5)CC[C@@]45C[C@@]35CC[C@]21C)C(C)(C)O (stereo partly specified)	390 nM	31%	Stable		
CCO[C@@H]([C@H]1C[C@@H](C)[C@H]2[C@H](O1)[C@H](O)[C@@]1(C)[C@@H]3CC[C@H]4C(C)(C)[C@@H](OC(=O)NCCNS(=O)(=O)C(F)(F)F)CC[C@@]45C[C@@]35CC[C@]21C)C(C)(C)O	710 nM	13%	Stable		
CC(=O)O[C@@H]([C@H]1C[C@@H](C)[C@H]2[C@H](O1)[C@H](O)[C@@]1(C)[C@@H]3CC[C@H]4C(C)(C)[C@@H](OC(=O)N5CCOCC5)CC[C@@]45C[C@@]35CC[C@]21C)C(C)(C)O	310 nM			2%	14000 nM
CNC(=O)O[C@H](C(C)C)[C@H]1C[C@@H](C)[C@H]2[C@H](O1)[C@H](O)[C@@]1(C)[C@@H]3CC[C@H]4C(C)(C)[C@@H](O[C@H]5CNCCO5)CC[C@@]45C[C@@]35CC[C@]21C	480 nM			95%	4300 nM
CC(C)[C@@H](OC(=O)N1CCC1)[C@H]1C[C@@H](C)[C@H]2[C@H](O1)[C@H](O)[C@@]1(C)[C@@H]3CC[C@H]4C(C)(C)[C@@H](OC(=O)N5CCC(F)(F)CC5)CC[C@@]45C[C@@]35CC[C@]21C	9100 nM	12%	Stable		
CC(C)[C@@H](OC(N)=O)[C@H]1C[C@@H](C)[C@H]2[C@H](O1)[C@H](O)[C@@]1(C)[C@@H]3CC[C@H]4C(C)(C)[C@@H](OC(N)=O)CC[C@@]45C[C@@]35CC[C@]21C	700 nM			103%	1200 nM
CCO[C@@H]([C@H]1C[C@@H](C)[C@H]2[C@H](O1)[C@H](O)[C@@]1(C)[C@@H]3CC[C@H]4C(C)(C)[C@@H](OC(N)=O)CC[C@@]45C[C@@]35CC[C@]21C)C(C)(C)O	210 nM		Stable	116%	3900 nM
CCO[C@@H]([C@H]1C[C@@H](C)[C@H]2[C@H](O1)[C@H](O)[C@@]1(C)[C@@H]3CC[C@H]4C(C)(C)[C@@H](OC(=O)NC5CNC5)CC[C@@]45C[C@@]35CC[C@]21C)C(C)(C)O	53 nM		Stable	92%	1900 nM
CCO[C@@H]([C@H]1C[C@@H](C)[C@H]2[C@H](O1)[C@H](O)[C@@]1(C)[C@@H]3CC[C@H]4C(C)(C)[C@@H](OC(=O)N5CCOCC5)CC[C@@]45C[C@@]35CC[C@]21C)C(C)(C)O	220 nM			77%	2000 nM
CCO[C@H](C(C)C)[C@H]1C[C@@H](C)[C@H]2[C@H](O1)[C@H](O)[C@@]1(C)[C@@H]3CC[C@H]4C(C)(C)[C@@H](O)CC[C@@]45C[C@@]35CC[C@]21C	4400 nM			85%	
CC(C)[C@@H](OC(=O)N(C)C)[C@H]1C[C@@H](C)[C@H]2[C@H](O1)[C@H](O)[C@@]1(C)[C@@H]3CC[C@H]4C(C)(C)[C@@H](O[C@H]5CNCCO5)CC[C@@]45C[C@@]35CC[C@]21C	580 nM			114%	5900 nM
CC(=O)O[C@H](C(C)C)[C@H]1C[C@@H](C)[C@H]2[C@H](O1)[C@H](O)[C@@]1(C)[C@@H]3CC[C@H]4C(C)(C)[C@@H](O)CC[C@@]45C[C@@]35CC[C@]21C	780 nM			0%	7500 nM
CC(C)CO[C@@H]([C@H]1C[C@@H](C)[C@H]2[C@H](O1)[C@H](O)[C@@]1(C)[C@@H]3CC[C@H]4C(C)(C)[C@@H](O[C@H]5CN(C6COC6)CCO5)CC[C@@]45C[C@@]35CC[C@]21C)C(C)(C)O	3000 nM			78%	6000 nM
CNC(=O)O[C@H](C(C)C)[C@H]1C[C@@H](C)[C@H]2[C@H](O1)[C@H](O)[C@@]1(C)[C@@H]3CC[C@H]4C(C)(C)[C@@H](O)CC[C@@]45C[C@@]35CC[C@]21C	890 nM			96%	8500 nM
CC(C)O[C@@H]([C@H]1C[C@@H](C)[C@H]2[C@H](O1)[C@H](O)[C@@]1(C)[C@@H]3CC[C@H]4C(C)(C)[C@@H](O[C@H]5CN(C6COC6)CCO5)CC[C@@]45C[C@@]35CC[C@]21C)C(C)(C)O	440 nM			105%	2800 nM
CC(C)[C@@H](OC(=O)N(C)C)[C@H]1C[C@@H](C)[C@H]2[C@H](O1)[C@H](O)[C@@]1(C)[C@@H]3CC[C@H]4C(C)(C)[C@@H](OC(=O)NC5CNC5)CC[C@@]45C[C@@]35CC[C@]21C	300 nM			113%	9500 nM
CNC(=O)O[C@H](C(C)C)[C@H]1C[C@@H](C)[C@H]2[C@H](O1)[C@H](O)[C@@]1(C)[C@@H]3CC[C@H]4C(C)(C)[C@@H](OC(=O)NC5CNC5)CC[C@@]45C[C@@]35CC[C@]21C	120 nM			110%	5000 nM
CCO[C@@H]([C@H]1C[C@@H](C)[C@H]2[C@H](O1)[C@H](O)[C@@]1(C)[C@@H]3CC[C@H]4C(C)(C)[C@@H](O)CC[C@@]45C[C@@]35CC[C@]21C)C(C)(C)O	350 nM			100%	5500 nM
CNC(=O)OC[C@H]1C[C@@H](C)[C@H]2[C@H](O1)[C@H](O)[C@@]1(C)[C@@H]3CC[C@H]4C(C)(C)[C@@H](O[C@H]5CN(C(=O)CC6CC6)CCO5)CC[C@@]45C[C@@]35CC[C@]21C	350 nM			81%	81000 nM
CC(=O)O[C@@H]([C@H]1C[C@@H](C)[C@H]2[C@H](O1)[C@H](O)[C@@]1(C)[C@@H]3CC[C@H]4C(C)(C)[C@@H](OC(N)=O)CC[C@@]45C[C@@]35CC[C@]21C)C(C)(C)O	200 nM	37%			
CC(=O)O[C@@H]([C@H]1C[C@@H](C)[C@H]2[C@H](O1)[C@H](O)[C@@]1(C)[C@@H]3CC[C@H]4C(C)(C)[C@@H](OC(=O)N5CCC5)CC[C@@]45C[C@@]35CC[C@]21C)C(C)(C)O	510 nM			17%	15000 nM
C[C@@H]1C[C@H](COC(N)=O)O[C@H]2[C@H]1[C@@]1(C)CC[C@@]34C[C@@]35CC[C@H](O[C@H]3CN(C(=O)CC6CC6)CCO3)C(C)(C)[C@@H]5CC[C@H]4[C@]1(C)[C@H]2O	840 nM			77%	35000 nM
CC(C)[C@@H](OC(=O)N(C)C)[C@H]1C[C@@H](C)[C@H]2[C@H](O1)[C@H](O)[C@@]1(C)[C@@H]3CC[C@H]4C(C)(C)[C@@H](O)CC[C@@]45C[C@@]35CC[C@]21C	1000 nM			81%	10000 nM
CC(C)[C@@H](OC(=O)N1CCC1)[C@H]1C[C@@H](C)[C@H]2[C@H](O1)[C@H](O)[C@@]1(C)[C@@H]3CC[C@H]4C(C)(C)[C@@H](OC(=O)N5CCOCC5)CC[C@@]45C[C@@]35CC[C@]21C	360 nM		Stable	104%	11000 nM
C=C(C)CO[C@@H]([C@H]1C[C@@H](C)[C@H]2[C@H](O1)[C@H](O)[C@@]1(C)[C@@H]3CC[C@H]4C(C)(C)[C@@H](O[C@H]5CN(C6COC6)CCO5)CC[C@@]45C[C@@]35CC[C@]21C)C(C)(C)O	340 nM			84%	11000 nM
CC(C)[C@@H](OC(N)=O)[C@H]1C[C@@H](C)[C@H]2[C@H](O1)[C@H](O)[C@@]1(C)[C@@H]3CC[C@H]4C(C)(C)[C@@H](O[C@H]5CNCCO5)CC[C@@]45C[C@@]35CC[C@]21C	650 nM			108%	1700 nM
CC(C)[C@@H](OC(=O)N1CCC1)[C@H]1C[C@@H](C)[C@H]2[C@H](O1)[C@H](O)[C@@]1(C)[C@@H]3CC[C@H]4C(C)(C)[C@@H](O[C@H]5CN(C)CCO5)CC[C@@]45C[C@@]35CC[C@]21C	770 nM		Stable		8400 nM
CCO[C@@H]([C@H]1C[C@@H](C)[C@H]2[C@H](O1)[C@H](O)[C@@]1(C)[C@@H]3CC[C@H]4C(C)(C)[C@@H](OC(=O)N5CCC5)CC[C@@]45C[C@@]35CC[C@]21C)C(C)(C)O	140 nM		Stable		5000 nM
CO[C@@H]([C@H]1C[C@@H](C)[C@H]2[C@H](O1)[C@H](O)[C@@]1(C)[C@@H]3CC[C@H]4C(C)(C)[C@@H](O[C@H]5CN(C6COC6)CCO5)CC[C@@]45C[C@@]35CC[C@]21C)C(C)(C)O	690 nM			93%	9900 nM
CC(C)[C@@H](OC(=O)N1CCC1)[C@H]1C[C@@H](C)[C@H]2[C@H](O1)[C@H](O)[C@@]1(C)[C@@H]3CC[C@H]4C(C)(C)[C@@H](OC(=O)N5CC(O)C5)CC[C@@]45C[C@@]35CC[C@]21C	350 nM		Stable		8000 nM
